Reference: ChEMBL document CHEMBL3286372, “Design, synthesis and structure-activity relationship of novel semi-synthetic flavonoids as antiproliferative agents” (2014)

Legend:
SF-268 = assay: Growth inhibition of human SF268 cells after 48 hrs by coulter counting analysis; format: functional; details: SF-268, 48 h
In short: (§1)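 Five-dose NCI-60 follow-up, 0.01–100 µM, made from DMSO stock in buffered saline (final DMSO <1%), in duplicate wells. Cells in RPMI 1640 with 10% FBS at 6×10^4 cells/ml, 37 °C, 5% CO2, 48 h. Cells diluted tenfold in saline, Coulter-counted and corrected for dilution. GI50, TGI and LC50 taken from log concentration–percent growth curves.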

[1] = Growth inhibition of human NCI-ADR-RES cells after 48 hrs by coulter counting analysis; format: functional; in short: as §1
SK-OV-3 = assay: Growth inhibition of human SKOV3 cells after 48 hrs by coulter counting analysis; format: functional; details: SK-OV-3, 48 h; in short: as §1
[2] = Growth inhibition of human LOXIMVI cells after 48 hrs by coulter counting analysis; format: functional; details: LOX IMVI
In short: (§2)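 NCI five-dose screen at 0.01-100 µM, diluted from DMSO stocks in buffered saline (final DMSO <1%). Cells at 6×10^4 cells/ml in RPMI 1640 with 10% FBS, in duplicate wells, at 37 °C under 5% CO2 for 48 h. Cells diluted tenfold in saline and Coulter-counted. GI50, TGI and LC50 taken from log concentration-growth inhibition curves.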

M14 = assay: Growth inhibition of human M14 cells after 48 hrs by coulter counting analysis; format: functional; details: M14, 48 h; in short: as §2
HT-29 = assay: Growth inhibition of human HT-29 cells after 48 hrs by coulter counting analysis; format: functional; details: HT-29, 48 h; in short: as §2
[3] = Growth inhibition of human MOLT4 cells after 48 hrs by coulter counting analysis; format: functional; details: MOLT-4, 48 h; in short: as §1
NCI-H23 = assay: Growth inhibition of human NCI-H23 cells after 48 hrs by coulter counting analysis; format: functional; details: NCI-H23, 48 h; in short: as §1
MCF7 = assay: Growth inhibition of human MCF7 cells after 48 hrs by coulter counting analysis; format: functional; details: MCF7, 48 h; in short: as §2
ACHN = assay: Growth inhibition of human ACHN cells after 48 hrs by coulter counting analysis; format: functional; in short: as §2
SK-MEL-2 = assay: Growth inhibition of human SK-MEL-2 cells after 48 hrs by coulter counting analysis; format: functional; details: SK-MEL-2, 48 h; in short: as §1
SW-620 = assay: Growth inhibition of human SW620 cells after 48 hrs by coulter counting analysis; format: functional; details: SW-620, 48 h; in short: as §1
COLO 205 = assay: Growth inhibition of human COLO205 cells after 48 hrs by coulter counting analysis; format: functional; details: COLO 205, 48 h; in short: as §2
RPMI-8226 = assay: Growth inhibition of human RPMI8226 cells after 48 hrs by coulter counting analysis; format: functional; details: RPMI-8226, 48 h; in short: as §1
NCI-H322M = assay: Growth inhibition of human NCI-H322M cells after 48 hrs by coulter counting analysis; format: functional; in short: as §1
[4] = Growth inhibition of human UACC257 cells after 48 hrs by coulter counting analysis; format: functional; details: UACC-257, 48 h
In short: (§3)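 NCI five-dose screen, 0.01-100 µM, from DMSO stocks diluted in buffer saline (final DMSO <1%). Cells grown in RPMI 1640 + 10% FBS, seeded at 6×10^4 cells/ml, in duplicate wells. Exposure 48 h at 37 °C, 5% CO2. Cells diluted 10-fold in saline and counted by Coulter counter. GI50 derived from log concentration–percent growth inhibition curves. Controls carried matching PBS/saline/DMSO.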

[5] = Growth inhibition of human OVCAR5 cells after 48 hrs by coulter counting analysis; format: functional; details: OVCAR-5, 48 h; in short: as §1
[6] = biological target: Glycogen synthase kinase-3 beta (Homo sapiens) (UniProt P49841); assay: Inhibition of GSK-3beta (unknown origin) at 20 uM after 30 mins by scintillation counting analysis relative to control
Chain of Glycogen synthase kinase-3 beta (Homo sapiens) (P49841 whole entry, looked up): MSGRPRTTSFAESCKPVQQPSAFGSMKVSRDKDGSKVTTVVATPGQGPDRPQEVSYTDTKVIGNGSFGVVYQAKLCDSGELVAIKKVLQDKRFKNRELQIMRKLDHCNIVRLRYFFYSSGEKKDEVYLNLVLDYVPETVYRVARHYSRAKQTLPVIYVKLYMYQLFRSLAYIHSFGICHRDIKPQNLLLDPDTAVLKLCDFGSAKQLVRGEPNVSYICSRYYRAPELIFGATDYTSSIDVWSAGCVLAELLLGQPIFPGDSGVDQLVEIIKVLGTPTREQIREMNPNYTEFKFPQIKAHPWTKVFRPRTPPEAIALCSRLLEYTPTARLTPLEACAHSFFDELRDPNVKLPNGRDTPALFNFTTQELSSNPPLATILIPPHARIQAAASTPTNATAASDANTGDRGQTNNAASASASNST
In short: (§4)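 Recombinant kinases, cloned, expressed and purified in-house. Radiometric ³³P-ATP assay with kinase at ~10-50 nM final and 1-5 µg peptide or protein substrate. Compound at 20 µM final, in duplicate. Reaction started by adding ATP, run 30 min at ambient temperature, then spotted on P81 phosphocellulose. Plates washed in 1% phosphoric acid and counted by scintillation. No-substrate blank subtracted. Result is mean % activity change versus DMSO control.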

[7] = Growth inhibition of human UACC62 cells after 48 hrs by coulter counting analysis; format: functional; details: UACC-62, 48 h; in short: as §3
[8] = biological target: Cyclin-dependent kinase 2/cyclin E1 (Homo sapiens) (UniProt P24864+P24941); assay: Inhibition of CDK2/Cyclin E1 (unknown origin) at 20 uM after 30 mins by scintillation counting analysis relative to control; format: protein-complex assay; in short: as §4
A498 = assay: Growth inhibition of human A498 cells after 48 hrs by coulter counting analysis; format: functional; details: A498, 48 h; in short: as §2
CAKI-1 = assay: Growth inhibition of human CAKI-1 cells after 48 hrs by coulter counting analysis; format: functional; details: CAKI-1, 48 h; in short: as §2
KM12 = assay: Growth inhibition of human KM12 cells after 48 hrs by coulter counting analysis; format: functional; details: KM12, 48 h; in short: as §2
CCRF-CEM = assay: Growth inhibition of human CCRF-CEM cells after 48 hrs by coulter counting analysis; format: functional; in short: as §2
[9] = Growth inhibition of human OVCAR3 cells after 48 hrs by coulter counting analysis; format: functional; details: OVCAR-3, 48 h; in short: as §1
NCI-H522 = assay: Growth inhibition of human NCI-H522 cells after 48 hrs by coulter counting analysis; format: functional; details: NCI-H522, 48 h; in short: as §1
[10] = Growth inhibition of human HOP92 cells after 48 hrs by coulter counting analysis; format: functional; details: HOP-92, 48 h; in short: as §2
HCT-116 = assay: Growth inhibition of human HCT116 cells after 48 hrs by coulter counting analysis; format: functional; details: HCT-116, 48 h; in short: as §2
DU-145 = assay: Growth inhibition of human DU145 cells after 48 hrs by coulter counting analysis; format: functional; details: DU-145, 48 h; in short: as §2
[11] = Growth inhibition of human UO31 cells after 48 hrs by coulter counting analysis; format: functional; details: UO-31, 48 h; in short: as §3
[12] = Growth inhibition of human EKVX cells after 48 hrs by coulter counting analysis; format: functional; in short: as §2
SN12C = assay: Growth inhibition of human SN12C cells after 48 hrs by coulter counting analysis; format: functional; in short: as §1
[13] = Growth inhibition of human HCT15 cells after 48 hrs by coulter counting analysis; format: functional; details: HCT-15, 48 h; in short: as §2
786-0 = assay: Growth inhibition of human 786-0 cells after 48 hrs by coulter counting analysis; format: functional; details: 786-0, 48 h; in short: as §2
U-251 = assay: Growth inhibition of human U251 cells after 48 hrs by coulter counting analysis; format: functional; details: U-251, 48 h; in short: as §3
Malme-3M = assay: Growth inhibition of human MALME-3M cells after 48 hrs by coulter counting analysis; format: functional; in short: as §2
[14] = Growth inhibition of human SF295 cells after 48 hrs by coulter counting analysis; format: functional; details: SF-295, 48 h; in short: as §1
PC-3 = assay: Growth inhibition of human PC3 cells after 48 hrs by coulter counting analysis; format: functional; details: PC-3, 48 h; in short: as §1

In the case of `COc1c(C(=O)/C=C/c2ccc(Cl)cc2)c(O)c(Br)c2occc12`, the GI50 (SF-268) is reported as 3.5 µM, the GI50 [1] is reported as 3.07 µM and the GI50 (SK-OV-3) is reported as 1.11 µM. The GI50 [2] was 2.2 µM, the GI50 (M14) was 4.82 µM and the GI50 (HT-29) was 4.11 µM. The GI50 [3] was 2.09 µM, the GI50 (NCI-H23) was 3.25 µM and the GI50 (MCF7) was 2.36 µM. For the same compound, the GI50 (ACHN) was 5.09 µM, the GI50 (SK-MEL-2) was 4.16 µM and the GI50 (SW-620) was 2.71 µM. It also gave a GI50 (COLO 205) of 1.76 µM, a GI50 (RPMI-8226) of 2.78 µM and a GI50 (NCI-H322M) of 5.22 µM. It also gave a GI50 [4] of 4.98 µM, a GI50 [5] of 6.04 µM and an inhibition [6] of 30%. For the same compound, the GI50 [7] was 3.47 µM, the inhibition [8] was 5% and the GI50 (A498) was 3.92 µM. For the same compound, the GI50 (CAKI-1) was 3.35 µM, the GI50 (KM12) was 3.49 µM and the GI50 (CCRF-CEM) was 2.66 µM. For the same compound, the GI50 [9] was 1.91 µM, the GI50 (NCI-H522) was 2.8 µM and the GI50 [10] was 1.39 µM. The GI50 (HCT-116) was 2.83 µM, the GI50 (DU-145) was 4.07 µM and the GI50 [11] was 2.59 µM. For the same compound, the GI50 [12] was 4.18 µM, the GI50 (SN12C) was 3.77 µM and the GI50 [13] was 3.43 µM. It also gave a GI50 (786-0) of 2.99 µM, a GI50 (U-251) of 3.22 µM and a GI50 (Malme-3M) of 2.61 µM. It also gave a GI50 [14] of 6.67 µM and a GI50 (PC-3) of 2.94 µM.
